Measured values taken from ChEMBL document CHEMBL4808178 (J Med Chem, 2021).
Active and inactive are the calls of the source. The rule behind the calls is not given here.

Legend:
[1] = tested on: PC-3; assay: Cytotoxicity against human PC3 cells assessed as reduction in cell viability incubated for 72 hrs by MTT assay; assay type: functional, cell-based; details: PC-3, 72 h
How it was run: (§1)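 About 5 × 10³ cells/well, seeded overnight at 37 °C, 5% CO₂, in DMEM or RPMI-1640 with 10% FBS and antibiotics. DMSO-dissolved compounds diluted in medium, exposure 72 h.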

[2] = tested on: HCT-116; assay: Cytotoxicity against human HCT-116 cells assessed as reduction in cell viability incubated for 72 hrs by MTT assay; assay type: functional, cell-based; details: HCT-116, 72 h; how it was run: as §1
[3] = tested on: MCF7; assay: Cytotoxicity against human MCF7 cells assessed as reduction in cell viability incubated for 72 hrs by MTT assay; assay type: functional, cell-based; details: MCF7, 72 h; how it was run: as §1
[4] = tested on: HT-29; assay: Cytotoxicity against human HT-29 cells assessed as reduction in cell viability incubated for 72 hrs by MTT assay; assay type: functional, cell-based; details: HT-29, 72 h
[5] = tested on: T-24; assay: Cytotoxicity against human T24 cells assessed as reduction in cell viability incubated for 72 hrs by MTT assay; assay type: functional, cell-based; details: T-24, 72 h; how it was run: as §1
[6] = tested on: L02; assay: Cytotoxicity against human L02 cells assessed as reduction in cell viability incubated for 72 hrs by MTT assay; assay type: cell-based; details: L02, 72 h; how it was run: as §1
[7] = target: Dual specificity protein kinase CLK2 (Homo sapiens, UniProt P49760); assay: Inhibition of human CLK2 incubated for 2 hrs
[8] = tested on: HCT-116; assay: Inhibition of cell stemness in human HCT116 cells assessed as inhibition of CD44+/CD133+ expression at 20 uM after 24 hrs by flow cytometry analysis; assay type: functional
How it was run: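 ALDH⁺ HCT-116 subpopulation sorted by flow cytometry; 2 × 10⁵ cells/well seeded overnight at 37 °C, 5% CO₂; treated 20 μM for 24 h (vehicle DMSO); stained with PE anti-CD133 and FITC anti-CD44 30 min; CD44⁺/CD133⁺ read by flow cytometry.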

[9] = tested on: HCT-116; assay: Inhibition of cell stemness in human HCT116 cells assessed as morphological alterations at 5 uM after 10 days by microscopic analysis; assay type: functional, cell-based; details: time 10.0 day
How it was run: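 Sorted ALDH⁺ HCT-116 cells, 800/well, in serum-free DMEM with B27 (1:50), EGF 20 ng/mL, β-FGF 10 ng/mL; co-incubated with compound (5 μM) or DMSO vehicle for 10 days; sphere number, diameter and morphology scored from microscopy images; mean ± SD, n = 3.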

Sequence of Dual specificity protein kinase CLK2 (P49760 whole entry): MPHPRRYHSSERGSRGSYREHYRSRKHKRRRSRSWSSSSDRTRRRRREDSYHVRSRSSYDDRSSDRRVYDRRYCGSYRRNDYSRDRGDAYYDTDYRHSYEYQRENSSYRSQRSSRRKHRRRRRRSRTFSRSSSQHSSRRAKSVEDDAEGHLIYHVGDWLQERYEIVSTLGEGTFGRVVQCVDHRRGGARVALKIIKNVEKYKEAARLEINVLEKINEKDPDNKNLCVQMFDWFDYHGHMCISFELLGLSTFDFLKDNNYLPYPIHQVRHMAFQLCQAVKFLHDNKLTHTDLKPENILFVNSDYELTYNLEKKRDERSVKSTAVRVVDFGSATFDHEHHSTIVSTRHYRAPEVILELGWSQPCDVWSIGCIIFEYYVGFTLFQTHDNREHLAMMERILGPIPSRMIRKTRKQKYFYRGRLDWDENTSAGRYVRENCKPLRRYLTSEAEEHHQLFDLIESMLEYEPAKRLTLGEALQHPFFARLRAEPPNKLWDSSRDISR

## COC(=O)CCCNC(=O)c1ccc2c(c1)nc(Nc1cccc(Cl)c1)c1ccncc12
[1]
  IC50: 4.89 µM
[2]
  IC50: 5.91 µM
[3]
  IC50: 19.8 µM
[4]
  IC50: 20.6 µM
[5]
  IC50: 12.9 µM
[6]
  IC50: 89.1 µM

## O=C(OCCc1ccccn1)c1ccc2c(c1)nc(Nc1cccc(Cl)c1)c1ccncc12
[1]
  IC50: 11 µM
[2]
  IC50: 6.91 µM
[3]
  IC50: 10.1 µM
[4]
  IC50: 9.52 µM
[5]
  IC50: 22.5 µM
[6]
  IC50: 24.9 µM

## O=C(NCCCO)c1ccc2c(c1)nc(Nc1cccc(Cl)c1)c1ccncc12
[1]
  IC50: 8.94 µM
[2]
  IC50: 13.7 µM
[3]
  IC50: 7.71 µM
[4]
  IC50: 11.8 µM
[5]
  IC50: 18.8 µM
[6]
  IC50: 74.2 µM

## O=C(OCCF)c1ccc2c(c1)nc(Nc1cccc(Cl)c1)c1ccncc12
[7]
  IC50: 0.00106 µM
[1]
  IC50: 6.4 µM
[2]
  IC50: 4.28 µM
[3]
  IC50: 5.98 µM
[4]
  IC50: 7.8 µM
[5]
  IC50: 5.91 µM
[6]
  IC50: 57.8 µM

## C#CCNC(=O)c1ccc2c(c1)nc(Nc1cccc(Cl)c1)c1ccncc12
[1]
  IC50: 7.6 µM
[2]
  IC50: 21.2 µM
[3]
  IC50: 13.9 µM
[4]
  IC50: 16.4 µM
[5]
  IC50: 18.5 µM
[6]
  IC50: 28.4 µM

## NCCNC(=O)c1ccc2c(c1)nc(Nc1cccc(Cl)c1)c1ccncc12
[7]
  IC50: 0.0196 µM
[1]
  IC50: 5.48 µM
[2]
  IC50: 7.26 µM
[3]
  IC50: 4.88 µM
[4]
  IC50: 11.4 µM
[5]
  IC50: 14.4 µM
[6]
  IC50: 111 µM

## O=C(OCC(F)F)c1ccc2c(c1)nc(Nc1cccc(Cl)c1)c1ccncc12
[7]
  IC50: 0.00154 µM
[1]
  IC50: 22.1 µM
[2]
  IC50: 7.52 µM
[3]
  IC50: 9.85 µM
[4]
  IC50: 8.09 µM
[5]
  IC50: 22.7 µM
[6]
  IC50: 83.9 µM

## O=C(NO)c1ccc2c(c1)nc(Nc1cccc(Cl)c1)c1ccncc12
[1]
  IC50: 15.1 µM
[2]
  IC50: 8.62 µM
[3]
  IC50: 7.66 µM
[4]
  IC50: 9.98 µM
[5]
  IC50: 3.89 µM
[6]
  IC50: 21.4 µM

## CC(=O)c1cc2c(o1)C(=O)c1ccccc1C2=O [NAPABUCASIN]
[8]
  inhibition at 20 µM: 89%
[9]
  inhibition: Active

## O=C(NCCN1CCCC1)c1ccc2c(c1)nc(Nc1cccc(Cl)c1)c1ccncc12
[1]
  IC50: 10.1 µM
[2]
  IC50: 8.79 µM
[3]
  IC50: 8.6 µM
[4]
  IC50: 7.94 µM
[5]
  IC50: 3.23 µM
[6]
  IC50: 16 µM

## O=C(OCCO)c1ccc2c(c1)nc(Nc1cccc(Cl)c1)c1ccncc12
[7]
  IC50: 0.00238 µM
[1]
  IC50: 9.15 µM
[2]
  IC50: 10.9 µM
[3]
  IC50: 15.2 µM
[4]
  IC50: 10.9 µM
[5]
  IC50: 16.6 µM
[6]
  IC50: 45.1 µM

## O=C(NCCN1CCCCC1)c1ccc2c(c1)nc(Nc1cccc(Cl)c1)c1ccncc12
[1]
  IC50: 6.08 µM
[2]
  IC50: 8.6 µM
[3]
  IC50: 3.74 µM
[4]
  IC50: 13.8 µM
[5]
  IC50: 3.24 µM
[6]
  IC50: 14.3 µM

## CS(=O)(=O)NC(=O)c1ccc2c(c1)nc(Nc1cccc(Cl)c1)c1ccncc12
[1]
  IC50: 4.16 µM
[2]
  IC50: 13.2 µM
[3]
  IC50: 12.2 µM
[4]
  IC50: 17.8 µM
[5]
  IC50: 23.5 µM
[6]
  IC50: 28.4 µM

## O=C(NCCN1CCOCC1)c1ccc2c(c1)nc(Nc1cccc(Cl)c1)c1ccncc12
[7]
  IC50: 0.0219 µM
[1]
  IC50: 3.28 µM
[2]
  IC50: 7.98 µM
[3]
  IC50: 11 µM
[4]
  IC50: 13.4 µM
[5]
  IC50: 8.73 µM
[6]
  IC50: 37.8 µM

## CN(C)CCNC(=O)c1ccc2c(c1)nc(Nc1cccc(Cl)c1)c1ccncc12
[1]
  IC50: 11.1 µM
[2]
  IC50: 12.8 µM
[3]
  IC50: 6.01 µM
[4]
  IC50: 5.08 µM
[5]
  IC50: 5.93 µM
[6]
  IC50: 17.3 µM

## O=C(NCCBr)c1ccc2c(c1)nc(Nc1cccc(Cl)c1)c1ccncc12
[7]
  IC50: 0.0247 µM
[1]
  IC50: 8.76 µM
[2]
  IC50: 28.1 µM
[3]
  IC50: 14.9 µM
[4]
  IC50: 8.01 µM
[5]
  IC50: 8.95 µM
[6]
  IC50: 66.7 µM

## O=C(O)CCCNC(=O)c1ccc2c(c1)nc(Nc1cccc(Cl)c1)c1ccncc12
[1]
  IC50: 4.2 µM
[2]
  IC50: 24.8 µM
[3]
  IC50: 19.6 µM
[4]
  IC50: 14.5 µM
[5]
  IC50: 21.1 µM
[6]
  IC50: 32.2 µM

## O=C(NCC(F)F)c1ccc2c(c1)nc(Nc1cccc(Cl)c1)c1ccncc12
[1]
  IC50: 6.12 µM
[2]
  IC50: 16.5 µM
[3]
  IC50: 10.4 µM
[5]
  IC50: 18.1 µM
[6]
  IC50: 18.4 µM

## O=C(O)CCNC(=O)c1ccc2c(c1)nc(Nc1cccc(Cl)c1)c1ccncc12
[1]
  IC50: 16.2 µM
[2]
  IC50: 4.6 µM
[3]
  IC50: 24.6 µM
[4]
  IC50: 19.9 µM
[5]
  IC50: 24.4 µM
[6]
  IC50: 72.8 µM

## NCCCNC(=O)c1ccc2c(c1)nc(Nc1cccc(Cl)c1)c1ccncc12
[1]
  IC50: 14.1 µM
[2]
  IC50: 15.9 µM
[3]
  IC50: 19.7 µM
[4]
  IC50: 9.87 µM
[5]
  IC50: 37.3 µM
[6]
  IC50: 85 µM

## O=C(OCCOCCOCCO)c1ccc2c(c1)nc(Nc1cccc(Cl)c1)c1ccncc12
[1]
  IC50: 19.2 µM
[2]
  IC50: 9.71 µM
[3]
  IC50: 13.6 µM
[4]
  IC50: 12.6 µM
[5]
  IC50: 14.1 µM
[6]
  IC50: 30.7 µM

## COC(=O)CCNC(=O)c1ccc2c(c1)nc(Nc1cccc(Cl)c1)c1ccncc12
[7]
  IC50: 0.0097 µM
[1]
  IC50: 9.94 µM
[2]
  IC50: 8.13 µM
[3]
  IC50: 4.51 µM
[4]
  IC50: 3.52 µM
[5]
  IC50: 10.7 µM
[6]
  IC50: > 200 µM

## O=C(OCCC(Cl)Cl)c1ccc2c(c1)nc(Nc1cccc(Cl)c1)c1ccncc12
[1]
  IC50: 13.5 µM
[2]
  IC50: 20.8 µM
[3]
  IC50: 14.2 µM
[4]
  IC50: 18.4 µM
[5]
  IC50: 20.6 µM
[6]
  IC50: 22 µM

## O=C(OCCI)c1ccc2c(c1)nc(Nc1cccc(Cl)c1)c1ccncc12
[7]
  IC50: 0.00169 µM
[1]
  IC50: 10 µM
[2]
  IC50: 17.7 µM
[3]
  IC50: 10.7 µM
[4]
  IC50: 17.1 µM
[5]
  IC50: 17.5 µM
[6]
  IC50: 43.5 µM
